The text below walks through data of ChEMBL document CHEMBL1122310, “Synthesis of exo-3-phenylbicyclo[3.2.1]oct-3-en-2-amine and related compounds as potential analgesics” (1983).

Structures are written as SMILES. Values joined by “and” are separate entries in the source; they are usually repeats but may differ in a detail not shown here. Identical values can stand only once.

What all share (assay type): functional
The species entered for one assay is Mus musculus. The assay can be described thus: Antinociceptive activity by measuring inhibition of acetylcholine writhing in mouse. The gist of the method: (§1)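 ED50 determination: six animals per dose group, each dose tested on two or three separate occasions. Pooled data (total dose groups of 12 or 18 animals) analysed by regression to give ED50. Inflamed-paw pressure test in rats; acetylcholine-induced writhing in mice. Doses for the rat paw test given po.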

For assay [1], the species on record is Rattus norvegicus. The assay can be described thus: Antinociceptive activity by measuring in flamed paw pressure threshold in rat. The essentials: as §1
For assay [2], the system named is Rattus norvegicus. The assay can be described thus: Behavioral stimulant activity in rat by peroral administration; Inactive.
Assay [3] deals with Rattus norvegicus. Kind of assay: Behavioral stimulant activity in rat by sc administration; Marked CNS stimulation.
Assay [4] has as its system Rattus norvegicus. The assay can be described thus: Behavioral stimulant activity in rat by sc administration; Slight to moderate CNS stimulation.
The test system of assay [5] is Rattus norvegicus. Kind of assay: Behavioral stimulant activity in rat by sc administration; Moderate CNS stimulation.
For assay [6], the system named is Rattus norvegicus. The assay can be described thus: Behavioral stimulant activity in rat by sc administration; Marked CNS activity.

In the case of `CN[C@@H]1C(c2ccccc2)=CC2CCC1C2` (some centres not stated), the figures for the median effective dose (ED50) in the assay listed under Mus musculus and in the assay filed under Rattus norvegicus [1] were 4 mg/kg and 13.4 mg/kg, respectively.

In the assay on Rattus norvegicus [2], `C=CCN(C)[C@@H]1C(c2ccccc2)=CC2CCC1C2` (some centres not stated) returned a Dose of 25 mg/kg. For the same molecule, in the assay listed under Rattus norvegicus [1], the ED50 is above 30 mg/kg.

The molecule `CCN(C)[C@@H]1C(c2cccc(O)c2)=CC2CCC1C2` (some centres not stated) returned a Dose in the assay with Rattus norvegicus [2] of 25 mg/kg. The ED50 in the assay listed under Rattus norvegicus [1] is above 30 mg/kg.

Consider `COc1ccc2c3c1O[C@H]1[C@@H](O)C=C[C@H]4[C@@H](C2)N(C)CC[C@@]341` [CODEINE], for which the ED50 was 10.3 mg/kg in the assay listed under Mus musculus and 5.7 mg/kg in the assay listed under Rattus norvegicus [1]. This molecule showed a Dose in the assay with Rattus norvegicus [2] of 50 mg/kg.

As to `CC(C)N(C)[C@@H]1C(c2ccccc2)=CC2CCC1C2` (some centres not stated), in the assay on Rattus norvegicus [2], the Dose was 25 mg/kg. The molecule further returned an ED50 in the assay filed under Rattus norvegicus [1] above 30 mg/kg.

As to `CN(C)[C@@H]1C(c2ccccc2)=CC2CCC1C2` (some centres not stated), the ED50 was 3.9 mg/kg in the assay listed under Mus musculus and 2.9 mg/kg in the assay filed under Rattus norvegicus [1]. This molecule came in with a Dose in the assay on Rattus norvegicus [3] of 50 mg/kg.

`CN(C)CCN(C)[C@@H]1C(c2ccccc2)=CC2CCC1C2` (some centres not stated): in the assay on Rattus norvegicus [2], the Dose is 25 mg/kg. In addition, in the assay listed under Rattus norvegicus [1], the ED50 was above 30 mg/kg.

Turning to `CC(C)N[C@@H]1C(c2ccccc2)=CC2CCC1C2` (some centres not stated), the results for the ED50 in the assay filed under Mus musculus and in the assay filed under Rattus norvegicus [1] were 15.4 mg/kg and above 30 mg/kg, respectively.

For `C1=C(c2ccccc2)[C@@H](NCCc2ccccc2)C2CCC1C2` (some centres not stated), the Dose with Rattus norvegicus [2] is 50 mg/kg. The ED50 in the assay listed under Rattus norvegicus [1] was above 30 mg/kg.

For `C1=C(c2ccccc2)[C@@H](N2CCCC2)C2CCC1C2` (some centres not stated), the ED50 in the assay filed under Mus musculus was found to be 19 mg/kg; in the assay filed under Rattus norvegicus [1] it was 15.7 mg/kg. The Dose in the assay with Rattus norvegicus [3] was 25 mg/kg and 50 mg/kg.

`COCCN(C)[C@@H]1C(c2ccccc2)=CC2CCC1C2` (some centres not stated) yielded a Dose in the assay on Rattus norvegicus [2] of 25 mg/kg. Moreover, in the assay filed under Rattus norvegicus [1], the ED50 is above 30 mg/kg.

As for `CCN(C)[C@@H]1C(c2ccccc2)=CC2CCC1C2` (some centres not stated), the ED50 is 11.8 mg/kg in the assay listed under Mus musculus and 1.4 mg/kg in the assay filed under Rattus norvegicus [1]. In the assay with Rattus norvegicus [3], the Dose was found to be 25 mg/kg.

Regarding `CCCN[C@@H]1C(c2ccccc2)=CC2CCC1C2` (some centres not stated), the Dose in the assay on Rattus norvegicus [4] worked out at 25 mg/kg. In the assay filed under Rattus norvegicus [1], the ED50 is above 30 mg/kg.

In the assay filed under Mus musculus, `COCCN[C@@H]1C(c2ccccc2)=CC2CCC1C2` (some centres not stated) showed an ED50 of 27.7 mg/kg.

With `CC(N)Cc1ccccc1` (configuration not stated) [AMPHETAMINE], the ED50 in the assay listed under Mus musculus amounted to 1.6 mg/kg; in the assay listed under Rattus norvegicus [1], 2.1 mg/kg. Moreover, the Dose with Rattus norvegicus [3] is 12.5 mg/kg; in the assay with Rattus norvegicus [4], 6.25 mg/kg.

As for `C=CCN[C@@H]1C(c2ccccc2)=CC2CCC1C2` (some centres not stated), the median effective dose (ED50) amounted to 13.7 mg/kg in the assay filed under Mus musculus and 11 mg/kg in the assay filed under Rattus norvegicus [1]. Besides, the Dose with Rattus norvegicus [5] came to 50 mg/kg.

Turning to `CCN(C)[C@@H]1C(c2cccc(OC)c2)=CC2CCC1C2` (some centres not stated), the results for the ED50 in the assay filed under Mus musculus and in the assay listed under Rattus norvegicus [1] were 30.6 mg/kg and 10.4 mg/kg, respectively.

In the assay on Rattus norvegicus [2], `CCCN(C)[C@@H]1C(c2ccccc2)=CC2CCC1C2` (some centres not stated) showed a Dose of 25 mg/kg. The ED50 in the assay listed under Rattus norvegicus [1] is above 30 mg/kg.

`CCN[C@@H]1C(c2ccccc2)=CC2CCC1C2` (some centres not stated): the ED50 in the assay listed under Mus musculus was 15.6 mg/kg; in the assay listed under Rattus norvegicus [1], 3.1 mg/kg. For the same molecule, the Dose came out at 50 mg/kg in the assay with Rattus norvegicus [3] and 25 mg/kg in the assay on Rattus norvegicus [4].

In turn, `CN(CC1CC1)[C@@H]1C(c2ccccc2)=CC2CCC1C2` (some centres not stated) yielded a Dose with Rattus norvegicus [4] of 50 mg/kg. The ED50 in the assay filed under Rattus norvegicus [1] was above 30 mg/kg.

With `C1=C(c2ccccc2)[C@@H](NCC2CCCO2)C2CCC1C2` (some centres not stated), the ED50 in the assay listed under Mus musculus and in the assay listed under Rattus norvegicus [1] was above 30 mg/kg throughout. Also, in the assay on Rattus norvegicus [2], the Dose amounted to 50 mg/kg.

As for `C1=C(c2ccccc2)[C@@H](NCC2CC2)C2CCC1C2` (some centres not stated), the ED50 in the assay listed under Mus musculus was 4.1 mg/kg; in the assay filed under Rattus norvegicus [1] it was above 30 mg/kg. Also, the Dose with Rattus norvegicus [2] was 25 mg/kg.

In the case of `CN(C)CCN[C@@H]1C(c2ccccc2)=CC2CCC1C2` (some centres not stated), the ED50 in the assay listed under Mus musculus was 31 mg/kg; in the assay filed under Rattus norvegicus [1], 18.1 mg/kg. In the assay on Rattus norvegicus [2], this molecule displayed a Dose of 50 mg/kg.

`N[C@@H]1C(c2ccccc2)=CC2CCC1C2` (some centres not stated): the ED50 was 8.3 mg/kg in the assay listed under Mus musculus and above 10 mg/kg in the assay filed under Rattus norvegicus [1]. Besides, the Dose in the assay with Rattus norvegicus [2] and in the assay with Rattus norvegicus [6] was 25 mg/kg each time.

With `CCN(CC)[C@@H]1C(c2ccccc2)=CC2CCC1C2` (some centres not stated), the median effective dose (ED50) is 2.4 mg/kg in the assay listed under Mus musculus and above 30 mg/kg in the assay filed under Rattus norvegicus [1]. The molecule also came in with a Dose in the assay on Rattus norvegicus [4] of 25 mg/kg.

As to `COc1cccc(C2=CC3CCC(C3)[C@@H]2N(C)C)c1` (some centres not stated), the ED50 came out at 34.4 mg/kg in the assay filed under Mus musculus and 7.8 mg/kg in the assay filed under Rattus norvegicus [1]. Also, the Dose with Rattus norvegicus [3] stood at 50 mg/kg.
